Where a name gives a salt, the structure may show the parent alone. The source made the active and inactive calls. The calls are words filed in the database; no cut-off is given here.
Legend:
[1] = system: Mycolicibacterium smegmatis; experiment: Antimycobacterial activity against Mycobacterium smegmatis NBRC 3207 at 10 ug/disc after 2 days by paper disc method; assay type: functional; details: NBRC 3207, 48 h, read-out: IZ
How it was run: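 Paper disc diffusion. Strain kept in 20% glycerol at −80 °C, then grown 2 days at 37 °C in Middlebrook 7H9 broth with 0.05% polysorbate 80, 0.5% glycerol and 10% OADC. Adjusted to 1.0 × 10^6 CFU/mL and spread on the same medium with 1.5% agar. Sample in CH3OH dried onto 6 mm discs. Plates incubated 37 °C, 2 days. Inhibition zone read in mm. Streptomycin sulfate (5 μg/disc) positive control; CH3OH negative control.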

Huh-7 = experiment: Cytotoxicity against human HuH7 cells assessed as reduction in cell viability after 72 hrs by WST-1 assay; assay type: functional, cell-based; details: Huh-7, 72 h
How it was run: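 Cells seeded at 1 × 10^4 per well, cultured overnight, then exposed to compound for 72 h. WST-1 (0.5 mM) with 1-PMS (0.02 mM) in medium added for 60 min at 37 °C. Absorbance read at 438 nm, reference 620 nm. Viability expressed as percent of 0.1% EtOH-treated controls. IC50 reported.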

[2] = system: Mycolicibacterium smegmatis; experiment: Antimycobacterial activity against Mycobacterium smegmatis NBRC 3207 at 5 ug/disc after 2 days by paper disc method; assay type: functional; details: NBRC 3207, 48 h, read-out: IZ
How it was run: (§1)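 Strain stored in 20% glycerol at −80 °C. Grown in Middlebrook 7H9 broth with 0.05% polysorbate 80, 0.5% glycerol and 10% OADC at 37 °C for 2 days, then adjusted to 1.0 × 10^6 CFU/mL and spread on the same medium with 1.5% agar. Samples in CH3OH dried onto 6 mm filter discs, incubated 37 °C for 2 days. Read-out is inhibition zone (mm). Streptomycin sulfate 5 μg/disc as positive control, CH3OH as negative control.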

[3] = system: Mycolicibacterium smegmatis; experiment: Antimycobacterial activity against Mycobacterium smegmatis NBRC 3207 at 10 to 20 ug/disc after 2 days by paper disc method; assay type: functional, organism-based; how it was run: as §1

## N[C@@H]1C[C@@H]2CCCC[C@H]2[C@@H]1/C=C/C=C\[C@H]1[C@@H]2CCCC[C@H]2C[C@@H]1N
[1]
  zone of inhibition at 10 µg/disc: 8 mm
Huh-7
  IC50: 7.2 µM

## C1=C\[C@H]2[C@@H]3CCCC[C@H]3C[C@@H]2NCCCN[C@@H]2C[C@@H]3CCCC[C@H]3[C@@H]2/C=C/1
[1]
  zone of inhibition at 10 µg/disc: 12 mm
Huh-7
  IC50: > 10 µM

## C1=C\[C@H]2[C@@H]3CCCC[C@H]3C[C@H]2NCCCN[C@H]2C[C@@H]3CCCC[C@H]3[C@@H]2/C=C/1
[1]
  zone of inhibition at 10 µg/disc: 7 mm
Huh-7
  IC50: 6.7 µM

## COc1cccc2c1C(=O)c1c(O)c3c(c(O)c1C2=O)C[C@@](O)(C(=O)CO)C[C@@H]3O[C@H]1C[C@H](N)[C@H](O)[C@H](C)O1 [DOXORUBICIN]
Huh-7
  IC50: 0.4 µM

## CN[C@@H]1[C@H](O[C@H]2[C@H](O[C@H]3[C@H](O)[C@@H](O)[C@H](N=C(N)N)[C@@H](O)[C@@H]3N=C(N)N)O[C@@H](C)[C@]2(O)C=O)O[C@@H](CO)[C@H](O)[C@H]1O [STREPTOMYCIN SULFATE]
[2]
  zone of inhibition at 5 µg/disc: 30 mm

## CCCCC[C@@H]1O[C@@H]2CC[C@H]1NC(=N)N2
Huh-7
  IC50: > 10 µM
[3]
  inhibition: inactive

## CCCCC[C@H]1O[C@@H]2CC[C@H]1NC(=N)N2
Huh-7
  IC50: > 10 µM
[3]
  inhibition: inactive

## C1=C/[C@H]2[C@@H]3CCCC[C@H]3C[C@H]2NCCCN[C@@H]2C[C@@H]3CCCC[C@H]3[C@@H]2/C=C/1
[1]
  zone of inhibition at 10 µg/disc: 12 mm
Huh-7
  IC50: 3.9 µM

## C1=C/[C@H]2[C@@H]3CCCC[C@H]3C[C@@H]2NCCCN[C@@H]2C[C@@H]3CCCC[C@H]3[C@@H]2/C=C/1 [HALICLONADIAMINE]
[1]
  zone of inhibition at 10 µg/disc: 16 mm
Huh-7
  IC50: 3.6 µM

## N[C@@H]1C[C@@H]2CCCC[C@H]2[C@@H]1/C=C\C=C\[C@H]1[C@@H]2CCCC[C@H]2C[C@@H]1N
[1]
  zone of inhibition at 10 µg/disc: 7 mm
Huh-7
  IC50: 7.8 µM

Reference: ChEMBL document CHEMBL4477191, “Haliclonadiamine Derivatives and 6-epi-Monanchorin from the Marine Sponge Halichondria panicea Collected at Iriomote Island” (J Nat Prod, 2016)
